Experiment: Toxicity liver stage against HepG2, at 10uM
Format: cell-based
Parameters: test concentration 10 uM, cell line HepG2-A16-CD81EGFP
Details: human, HepG2-A16-CD81EGFP cells; read-out: INHIBITION
Method in brief: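 Uninfected HepG2-A16-CD81EGFP cells, 3 × 10^3 per well, 1536-well, plated on prespotted compound at 10 μM final, parasite-free screening media added to match infected plates; puromycin 10 μM positive, DMSO 0.5% negative; run in parallel with 48 h PbLuc assay at 37 °C, 5% CO2; viability by CellTiter-Glo luminescence, normalized to controls.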

Row | Compound | cytotoxicity at 10 µM
1 | CC(C)(C)c1cc(=O)n2c(n1)SCC(C(=O)NCc1ccccn1)C2 (stereo unspecified) | -6.88%
2 | COCC1CN(C(=O)c2cccc(C)n2)Cc2ncnn2C1 (stereo unspecified) | 3.84%
3 | Cc1cc(NCc2ccccc2)nc2[nH]nc(N)c12 | -44%
4 | CCC[C@@H]1CN(Cc2cnc(-c3cccs3)nc2)C[C@H]1C(=O)O | -22.9%
5 | Clc1cccc(C[C@@H]2NCCC[C@@H]2Nc2cccc(Cl)c2)c1 | 86%
6 | Cn1ccnc1CN1CCCN(C(=O)c2cccc(CC#N)c2)CC1 | -2.13%
7 | COc1nn(C)c2c1CCCN(S(=O)(=O)c1ccccc1F)C2 | -109%
8 | COCCN(C)C(C)Cc1ccccc1OC (stereo unspecified) | -5.34%
9 | COCCC(=O)N1C[C@@H](O)[C@H](N2CCN(c3ccccc3)CC2)C1 | 0.046%
10 | COc1cccc(C2SCC(=O)Nc3n[nH]cc32)c1OC(C)C (stereo unspecified) | 5.09%
11 | CN(C)C(=O)N1CCc2c(CNc3ncccn3)cncc2C1 | -3.55%
12 | Cc1ccc(CNCC2Cn3nnc(-c4cccc(F)c4)c3CO2)o1 (stereo unspecified) | -0.617%
13 | COc1ccnc(NC(=O)CSCc2cccnc2)c1 | -47.2%
14 | COc1ccc(S(=O)(=O)NCCC(O)c2ccoc2)c(C)c1 (stereo unspecified) | -0.608%
15 | Cc1cc(Cl)c(C)c(S(=O)(=O)N2CCN(Cc3ccccn3)CC2)c1Cl | -7.06%
16 | c1nc(NCc2cc3n(n2)CCN(C2CCCCC2)C3)c2nc[nH]c2n1 | 24.2%
17 | CSCCCNC(=O)C(c1ccccc1C)N(C)C (stereo unspecified) | 4.68%
18 | CC(C)c1nnc(CN2C(=O)OC[C@@H]2C(C)C)o1 | 14.3%
19 | COCCNc1ccc(CNCc2cnc3nc(C)cc(C)n23)cc1 | -153%
20 | O=C(CO)N1CCN(S(=O)(=O)CCCF)CC1 | -0.655%
21 | O=C(c1ccc(-n2cccn2)nc1)N1CCCC(n2cccn2)C1 (stereo unspecified) | -4.75%
22 | CCCn1nc2c(cc1=O)CN(CCN1CCCC1=O)CC2 | -11.6%
23 | CN(Cc1cccs1)C(=O)CNC1CCc2ncnn2C1 (stereo unspecified) | 3.03%

Row | Compound | cytotoxicity at 10 µM
24 | Cc1cc(N2CCOC(c3ccc(N(C)C)cn3)C2)nc(N)n1 (stereo unspecified) | 5.62%
25 | CCN(CC)C(=O)c1nc2c(s1)CCN(Cc1cccc(OC)c1)CC2 | 2.77%
26 | Cn1ccc(C(=O)N2CCc3[nH]nc(Nc4ccccc4)c3C2)n1 | 5.21%
27 | CCc1ccsc1C(=O)NC(C#N)CC (stereo unspecified) | 3.15%
28 | CCc1nc(C)c(-c2nccn2CC2CC(=O)N(CC)C2)[nH]1 (stereo unspecified) | 0.361%
29 | COc1ccc(Cl)cc1NCCC(=O)NCCNc1cnccn1 | -10.3%
30 | O=C(c1ccc[nH]1)N1CCc2ncc(Cn3cccn3)n2CC1 | -0.469%
31 | N#Cc1cccc(NC(=O)C2CCCN2c2nccs2)c1 (stereo unspecified) | -5.28%
32 | Cc1ccccc1OC1(C(=O)O)CCN(C(=O)CCc2ccco2)CC1 | 1.5%
33 | COc1ncccc1C(=O)NCCn1cnc(C)cc1=O | -0.37%
34 | CCN1CC2(CC1=O)CN(C(C)=O)CCN(C(=O)NC(C)C)C2 (stereo unspecified) | 8.95%
35 | CC(=O)N1N=C(c2ccncc2)OC1C(=O)N(C)CCc1ccccc1 (stereo unspecified) | 12.9%
36 | CNC(=O)CC1CCN(C(=O)Nc2ccc(-c3cc[nH]n3)cc2)CC1 | 6.8%
37 | CS(=O)(=O)NCCC1CCCCN1C(=O)NCc1ccccn1 (stereo unspecified) | -0.871%
38 | Cc1ccc(C(=O)N2CC[C@H]3O[C@@H](c4noc(C)n4)C[C@H]3C2)o1 | 1.92%
39 | Cc1ccccc1CN(CC(=O)O)C(=O)COCC1CC1 | -1.92%
40 | CCc1nnc(SC2CCN(c3ccccc3F)C2=O)n1C (stereo unspecified) | 1.77%
41 | COc1ccc(S(=O)(=O)NCCn2cnc(C)cc2=O)cc1C | 7.69%
42 | O=C1NC[C@H]2CN(Cc3ccnc4ccccc34)CCN12 | -3.66%
43 | Cc1cc(C)n2c(CNCCNc3ccccc3)cnc2n1 | -144%
44 | COCCn1/c(=N\C(=O)CN(C)S(C)(=O)=O)sc2cc(Cl)ccc21 | -13.7%
45 | COCc1cc(N(C)Cc2ccccn2)nc(C(C)(C)C)n1 | 12.1%
46 | C[S+]([O-])c1ccc(NC(=O)Cc2cccnc2)cc1F (stereo unspecified) | -4.26%

Row | Compound | cytotoxicity at 10 µM
47 | CC(C)CCn1cc(C(C(=O)O)N2CCC(N3CCSCC3)CC2)cn1 (stereo unspecified) | -1.09%
48 | CSCC[C@@H](CO)NC(=O)c1sc(-c2ccc(Cl)cc2)nc1C | 6.45%
49 | COc1ccc2c(c1)C(=O)NC1(CC2)CCN(Cc2ccncc2)C1 (stereo unspecified) | 3.44%
50 | CC(C)(C)OC(=O)N1CC(CC(=O)NCc2ccnc(C3CC3)c2)C1 | 5.54%
51 | Cc1cc(NCCCNc2cccnc2)n2nc(C)c(C)c2n1 | 2.35%
52 | Cc1nccn1-c1ccc(C(C)NCc2cccn2C)cc1 (stereo unspecified) | 8.61%
53 | Cn1c(NCC(=O)N2CCCC2)c(C#N)c(=O)n(C)c1=O | 15.4%
54 | COc1ccccc1N1CCN(C(=O)Cn2nccc2C)CC1(C)C | 11.8%
55 | Cc1ccc(CCN2C(=O)CC[C@H]3CN(Cc4cnn(C)c4)CC[C@H]32)o1 | -2.19%
56 | Cc1noc(C)c1CNc1c(N2CCCC2)cccc1N1CCCC1 | 6.17%
57 | CCN(Cc1nc(C)no1)C(=O)C1CC(=O)N(Cc2ccccn2)C1 (stereo unspecified) | 4.78%
58 | CNC(=O)C1CN(C(=O)c2cccs2)CCN(S(C)(=O)=O)C1 (stereo unspecified) | 2.41%
59 | Cc1nc(CN2CCCC(C)(CO)C2)no1 (stereo unspecified) | 5.89%
60 | Fc1cccc2c1CCC2NCc1cnc(N2CCOCC2)nc1 (stereo unspecified) | 5.42%
61 | Fc1cnc(N2CCO[C@H]3CN(CC4CCCCC4)C[C@H]32)nc1 | 6.61%
62 | CN(C)C(=O)COC[C@@H]1CC[C@H]2[C@H](CCN2c2ccccn2)O1 | 10%
63 | CC1CCN(c2nc3cn(-c4ccc(F)cc4)c(=O)c-3c[nH]2)CC1 | 3.47%
64 | CCCOc1ccc(NC(=O)NCCC(=O)N(C)C)cc1Cl | -10.9%
65 | CC(C)CCN1Cc2c(C(=O)O)ncn2-c2ccccc2S1(=O)=O | 6.72%
66 | CN(CC(F)(F)F)C(=O)CNC(=O)N1CCC(N2CCCC2)C1 (stereo unspecified) | 3.72%
67 | CCN(CC)C(=O)CNC(=O)N1CCC(c2ccc(OC)cc2)C1 (stereo unspecified) | -5.51%
68 | CC(C)c1cnc(CN2CCCS2(=O)=O)o1 | 10.6%
69 | COCC(O)CN(C)C(=O)NCc1ccc(-c2ccn[nH]2)cc1 (stereo unspecified) | 1.81%

Row | Compound | cytotoxicity at 10 µM
70 | CCC(C#N)NC(=O)c1cc(Br)c2c(c1)OCCO2 (stereo unspecified) | -15.7%
71 | C[C@@H]1CN(C2(C(=O)N3CC[C@H](O)C3)Cc3ccccc3C2)C[C@H](C)O1 | -5.19%
72 | CN(C)c1cc(C(=O)N2CCCN(Cc3cscn3)CC2)ccn1 | -15%
73 | CCn1ccnc1CN1CCN(c2ncnc3ccsc23)CC1C (stereo unspecified) | 3.04%
74 | CNC(=O)N1CC[C@@H]2CN(Cc3cccc(Cl)c3)S(=O)(=O)[C@@H]2CC1 | 0.748%
75 | Cc1ccc(N2CCO[C@H]3CN(Cc4cc(C)on4)CC[C@H]3C2=O)cn1 | -72.2%
76 | CC(NCc1cnc(N2CCOCC2)nc1)c1ccc(Cl)s1 (stereo unspecified) | -4.9%
77 | Cc1noc(C)c1CN1CCO[C@H]2CN(C(=O)N3CCCC3)C[C@H]21 | 8.01%
78 | CSc1ccc(NS(=O)(=O)c2cnn(C)c2)cn1 | -4.69%
79 | COc1ccc2c(=O)n(CC3CCCCN3C)ccc2c1OC (stereo unspecified) | 3.19%
80 | c1ccc(-c2nccc(CNC3CCc4ncnn4C3)n2)cc1 (stereo unspecified) | 0.787%
81 | NCC(=O)N1CCCC1c1nccnc1Nc1ncccn1 (stereo unspecified) | -2.42%
82 | O=C1CCC2(CCCN(C(=O)NCc3ccccc3)CC2)N1 (stereo unspecified) | 5.23%
83 | CCc1ccc(C(=O)N2CC[C@](C)(O)[C@H](C)C2)[nH]1 | 2.27%
84 | COc1ccc(-c2cc3nn(CC(=O)NC(C)C)c(=O)n3c(C)n2)cc1 | 1.81%
85 | CCCC(=O)NCc1cc(Br)c(OC)c(OC)c1 | 1.11%
86 | CCc1cc(N2CCC(n3cc(C(=O)NC4CC4)nn3)CC2)ncn1 | 27.7%
87 | Cc1ncsc1C(=O)OCC1CCN(c2ccccc2)C1 (stereo unspecified) | 27.5%
88 | Cc1nc(CCNC(=O)c2cc(C(C)C)nn2C)sc1C | 22.4%
89 | O=C(Cc1cccc(F)c1)NCCNCc1cccnc1 | -1.56%
90 | CN(C)CC1CN(Cc2ccsc2)Cc2nccn2C1 (stereo unspecified) | 1.72%
91 | O=c1ncn(-c2cccc(F)c2)c2ncccc12 | 4.19%
92 | CO[C@H]1CNC[C@@H]1NC(=O)c1cc(C)nc2ccc(C)cc12 | 1.25%

Row | Compound | cytotoxicity at 10 µM
93 | O[C@H]1CN(CCCOc2ccccc2F)CC[C@@]12CCCO2 | 3.06%
94 | Cc1cc(C)nc(N2CCN(Cc3cc4n(n3)CCNC4)CC2)n1 | -8.46%
95 | CCc1nc(CN(C)CC2CCN(CC(C)O)CC2)no1 (stereo unspecified) | -10.3%
96 | Cc1ccc(CN2CCOC3(COCCN(C(C)C)C3)C2)s1 (stereo unspecified) | -0.82%
97 | CCOc1ncccc1CNC(=O)NC1CCOc2ccccc21 (stereo unspecified) | -9.65%
98 | CCn1cc(S(=O)(=O)N2CCC3(CCCN(CC4CCC4)C3=O)C2)cn1 (stereo unspecified) | 2.45%
99 | COc1ccccc1C1Cn2c(C)cnc2CN1Cc1c[nH]nc1C (stereo unspecified) | 2.79%
100 | CCCN1CCC(N2CCN(c3cccc(C)n3)CC2)CC1 | -10.8%
101 | Cc1cnn(CC2CCCN2C(=O)c2csc(C3CC3)n2)c1 (stereo unspecified) | -17.8%
102 | CCSc1nnc([C@@H](N)CC(C)C)o1 | -2.39%
103 | C[C@@H](CO)Nc1cc(-c2cn[nH]c2)ncn1 | -10.6%
104 | Cc1ccccc1OCCn1cnc2oc(C)c(C(=O)O)c2c1=O | 11%
105 | CC(C)c1nc2c(n1C)CCN(Cc1cccc(OCC(N)=O)c1)C2 | -7.24%
106 | COCc1c(Br)cccc1NC(=O)N(C)CCO | -9.95%
107 | CC(=O)N1CCC(N2CCOC[C@H]2c2nc(-c3cccnc3)c[nH]2)CC1 | 1.35%
108 | COc1ccccc1CC(=O)N1CCC(NCc2ccc(C)o2)CC1 | -5.28%
109 | COc1ccc(CN(C)C(=O)c2nnc(CN(C)C)o2)cc1 | -3.42%
110 | CCS(=O)(=O)N1CCC2(CN(c3cc(OC)ncn3)C2)C1 | 0.325%
111 | Cc1cccnc1NC(=O)CNC(=O)c1ccccc1Cl | -3.36%
